Publication PMC3891043 (Canadian journal of chemistry, 2011)

Assays:
[1] = Photolysis quantum yields; assay type: physicochemical
Method in brief: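 Caged compound (1–9 mmol/L) plus internal standard (caffeine or 4-acetamidophenol) in water, buffer or solvent, in a quartz tube. Irradiated in a Rayonet carousel (two 15 W, 3000 Å Hg lamps), with ferrioxalate actinometry. Aliquots taken every 30 s up to 5 min, diluted and run on C18 LC-MS (water/methanol gradient with ammonium formate/formic acid), three injections each. Quantitation used calibration curves; Φ = concentration change / photons absorbed. 1H NMR in D2O confirmed products.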

[2] = Stern-Volmer quenching with sorbate; assay type: physicochemical; settings: unbuffered 18 MΩ Ultrapure H2O; from KSV with kq assumed kdiff ~ 7.2 × 10^9 s^−1
Method in brief: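 pHP GABA (0.001–0.01 mol/L) was diluted with potassium sorbate quencher (0–0.1 mol/L) and photolysed under the quantum-yield conditions (Rayonet, 3000 Å, LC-MS quantitation of GABA release). KSV came from Φ0/Φ vs [Q]. Triplet lifetime was obtained from KSV, taking kq as the diffusion rate in water.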

[3] = λ = 300 nm, reported earlier, for comparison, cited from earlier work
[4] = 300 nm, pH 5.0, ammonium acetate (0.01 mol/L), buffered CH3CN–H2O
[5] = unbuffered CH3CN–H2O (1:1), conversion <2%
[6] = unbuffered 18 MΩ Ultrapure H2O, conversion <2%

| Structure (SMILES) | Φapp, quantum yield for the appearance of GABA [1, 4] | Φapp, quantum yield for the appearance of rearranged acid [1, 4] | Φdis, quantum yield for the disappearance of pHP GABA [1, 4] | τ^3, triplet lifetime [2] | also measured |
| --- | --- | --- | --- | --- | --- |
| N#Cc1cc(C(=O)COC(=O)CCCN)ccc1O.O=C(O)C(F)(F)F [Compound 13, 4-(2-(3-Cyano-4-hydroxyphenyl)-2-oxoethoxy)-4-oxobutan-1-aminium-2,2,2-trifluoroacetate] | 0.13 | 0.19 | 0.21 | 40.5 10^−9s | Φapp, quantum yield for the appearance of GABA [1, 5]: 0.35; Φapp, quantum yield for the appearance of rearranged acid [1, 5]: 0.39; Φdis, quantum yield for the disappearance of pHP GABA [1, 5]: 0.42 |
| NCCCC(=O)OCC(=O)c1ccc(O)c(F)c1.O=C(O)C(F)(F)F [Compound 16, 4-(2-(3-Fluoro-4-hydroxyphenyl)-2-oxoethoxy)-4-oxobutan-1-aminium-2,2,2-trifluoroacetate] | 0.14 | 0.14 | 0.15 | 3.23 10^−9s | Φapp, quantum yield for the appearance of GABA [1, 6]: 0.15; Φapp, quantum yield for the appearance of rearranged acid [1, 6]: 0.15; Φdis, quantum yield for the disappearance of pHP GABA [1, 6]: 0.16 |
| CC(=O)OCC(=O)c1ccc(O)cc1 [Compound 24, 2-(4-Hydroxyphenyl)-2-oxoethyl acetate] |  |  |  |  | Φdis, disappearance quantum yield (parent pHP acetate) ([3]; 20% aq CH3CN or DMSO): 0.30 |
| CCOP(=O)(OCC)OCC(=O)c1ccc(O)cc1 [Compound 27, Diethyl (2-(4-hydroxyphenyl)-2-oxoethyl) phosphate] |  |  |  |  | Φdis, disappearance quantum yield (parent pHP diethyl phosphate) ([3]; 50% aq CH3CN): 0.40 |
